One test has as its system E. coli (ATCC 25922). Kind of test: crystal violet biofilm inhibition assay, E. coli. It counts as cell-based, Escherichia coli. Particulars: for E. coli % Inhibition ± S.D: biofilm inhibition at 250 μM; for E. coli MBIC dose: biofilm inhibitory concentration, 24 h, crystal violet. A digest of the protocol:
(§1)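 Strains cultured in tryptone soya broth or agar. Test compound twofold serially diluted (500–1 μM) in TSB and inoculated at 5 x 10^5 CFU/mL. Incubated 24 h at 37 °C. Medium discarded and wells washed with sterile water, then stained with 0.1% w/v crystal violet for 15 min. Washed and air-dried; bound dye taken up in 30% v/v acetic acid. A590 gave percent biofilm inhibition.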

In test [1] the test system is NIH-3T3 (mouse normal fibroblast). Nature of the test: MTT cell cytotoxicity assay, NIH-3T3. It counts as cell-based. The following applies: read-out: NIH-3T3 IC50 ± S.D. A digest of the protocol:
(§2)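 Cells maintained in high-glucose DMEM with 2 mM L-glutamine, 10% FBS and 1% antibiotics, passaged before 70% confluency. Seeded at 10 000/well, left overnight at 37 °C, washed, then exposed to a range of test compound concentrations for 48 h. MTT (0.5 mg/mL as added) for 4 h, formazan dissolved in DMSO, OD 570 nm. IC50 fitted from percent inhibition.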
(Tetrazolium assays rely on reduction of a dye to a coloured formazan, in cell work by metabolically active cells.)

In test [2] the test system is A. baumannii (ATCC 19606). Kind of test: crystal violet biofilm inhibition assay, A. baumannii. Particulars: for A. baumannii MBIC dose: biofilm inhibitory concentration, 24 h, crystal violet. It counts as cell-based, Acinetobacter baumannii. A digest of the protocol:
as §1

Test [3] has as its system K. pneumoniae (ATCC 13882). Kind of test: crystal violet biofilm inhibition assay, K. pneumoniae. It counts as cell-based, Klebsiella pneumoniae. Particulars: for K. pneumonia % inhibition ± S.D: biofilm inhibition at 250 μM; for K. pneumonia MBIC dose: biofilm inhibitory concentration, 24 h, crystal violet. A digest of the protocol: as §1
Another test concerns S. aureus (NCTC 6571). Kind of test: crystal violet biofilm inhibition assay, S. aureus. It counts as cell-based, Staphylococcus aureus. Particulars: biofilm inhibition at 500 μM. A digest of the protocol: as §1
The test system of the next test is NCI-H460 (lung cancer). Nature of the test: MTT cell cytotoxicity assay, NCI-H460. It counts as cell-based. Particulars: Homo sapiens, NCI-H460, 48 h, read-out: NCI-H460 IC50 ± S.D. A digest of the protocol: as §2
The next test has as its system CAL-27 (oral cancer). Nature of the test: MTT cell cytotoxicity assay, CAL-27. The following applies: Homo sapiens, CAL-27, 48 h, read-out: CAL-27 IC50 ± S.D. It counts as cell-based. A digest of the protocol:
as §2

The record followed here is publication PMC6921677 (ACS Omega, 2019).

Each structure is given as a SMILES string. Like-named read-outs stand apart in the source and are kept apart here.

By IC50 is commonly meant the concentration needed to halve the response being measured.

On to `O.O.O=C([O-])Cc1ccccc1Nc1c(Cl)cccc1Cl.[Li+].c1cnc2c(c1)ccc1cccnc12` [Complex 3, [Li(phen)(H2O)2][dcf]], for which, in the test with E. coli (ATCC 25922), the “E. coli % Inhibition ± S.D” value was found to be 76.22 ± 0.026% and the “E. coli MBIC dose” value is 250 µM. For the same compound, the IC50 in test [1] (MTT, 48 h treatment, normal mouse fibroblast) amounted to 135 ± 4.96 µM. Moreover, in test [2] (biofilm inhibition at 125 μM), the “A. baumannii % Inhibition ± S.D” value came to 87.924 ± 0.073%. Further, the “A. baumannii MBIC dose” value in test [2] is 125 µM. In test [3], the “K. pneumonia % inhibition ± S.D” value stood at 77.91 ± 0.062% and the “K. pneumonia MBIC dose” value is 250 µM. Besides, the “S. aureus % Inhibition ± S.D” value with S. aureus (NCTC 6571) is listed as 3.306 ± 0.166%.

Take `O=c1[nH]cc(F)c(=O)[nH]1` [5-fluorouracil]: the IC50 in test [1] (Mus musculus, NIH3T3, 48 h) was > 100 µM; in the test on NCI-H460 (lung cancer), 4.54 ± 1.67 µM; in the test with CAL-27 (oral cancer), 2.41 ± 0.89 µM.

On to `O.O.O.O.O=C([O-])Cc1ccccc1Nc1c(Cl)cccc1Cl.O=C([O-])Cc1ccccc1Nc1c(Cl)cccc1Cl.[K+].[K+].c1cnc2c(c1)ccc1cccnc12.c1cnc2c(c1)ccc1cccnc12` [Complex 2, [K2(phen)2(dcf)2(H2O)4]], for which, in the test on E. coli (ATCC 25922), the “E. coli % Inhibition ± S.D” value is on record as 72 ± 0.091% and the “E. coli MBIC dose” value came out at 250 µM. In addition, the “A. baumannii % Inhibition ± S.D” value in test [2] (biofilm inhibition at 250 μM) is 86.158 ± 0.068%. Besides, in test [2], the “A. baumannii MBIC dose” value stood at 250 µM. In test [3], the “K. pneumonia % inhibition ± S.D” value was found to be 77.26 ± 0.063% and the “K. pneumonia MBIC dose” value amounted to 250 µM. In the test on S. aureus (NCTC 6571), the “S. aureus % Inhibition ± S.D” value is “–1.497 ± 0.288%”.
